Calls of active or inactive are those of the source. No cut-off for these calls is given here.
Tests used:
[1] = system: PC-12; assay: Neuroprotective activity against rotenone-induced apoptosis in rat PC12 cells assessed as viable cells at 20 uM after 24 hrs by 7-AAD/annexin V APC staining-based flow cytometric method (reference value: 39.3%); type: functional; settings: PC-12, 24 h, read-out: Activity
[2] = system: PC-12; assay: Neuroprotective activity against rotenone-induced apoptosis in rat PC12 cells assessed as viable cells at 10 uM after 24 hrs by 7-AAD/annexin V APC staining-based flow cytometric method (reference value: 39.3%); type: functional; settings: PC-12, 24 h, read-out: Activity
[3] = system: PC-12; assay: Neuroprotective activity against 6-OHDA-induced apoptosis in rat PC12 cells assessed as necrotic cells at 40 uM after 24 hrs by 7-AAD/annexin V APC staining-based flow cytometric method (reference value: 0.6%); type: functional
[4] = system: PC-12; assay: Neuroprotective activity against 6-OHDA-induced apoptosis in rat PC12 cells assessed as late apoptotic cells at 20 uM after 24 hrs by 7-AAD/annexin V APC staining-based flow cytometric method (reference value: 4.4%); type: functional
[5] = system: PC-12; assay: Neuroprotective activity against rotenone-induced apoptosis in rat PC12 cells assessed as decrease in nuclear condensation at 20 uM after 24 hrs by Hoechst 33258 staining-based fluorescent inverted microscopic method; type: functional, cell-based
Procedure, shortened: (§1)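 PC12 cells exposed to 6-OHDA or rotenone with test treatment were stained with Hoechst 33258 for 30 min, mounted on glass slides under cover slips, and examined by fluorescent inverted microscopy.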

[6] = system: PC-12; assay: Neuroprotective activity against rotenone-induced apoptosis in rat PC12 cells assessed as decrease in nuclear fragmentation at 20 uM after 24 hrs by Hoechst 33258 staining-based fluorescent inverted microscopic method; type: functional, cell-based; procedure, shortened: as §1
[7] = system: PC-12; assay: Neuroprotective activity against 6-OHDA-induced apoptosis in rat PC12 cells assessed as viable cells at 20 uM after 24 hrs by 7-AAD/annexin V APC staining-based flow cytometric method (reference value: […]); type: functional; settings: PC-12, 24 h, read-out: Activity
[8] = system: PC-12; assay: Neuroprotective activity against 6-OHDA-induced toxicity in rat PC12 cells assessed as increase in cell survival preincubated for 24 hrs followed by 6-OHDA addition measured after 24 hrs by MTT assay; type: functional, cell-based
Procedure, shortened: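 PC12 cells in RPMI-1640 with 10% FBS were seeded at 5×10^3 cells/well. After 24 h, compounds at 20 μM were added for 24 h at 37 °C, followed by 6-OHDA (40 μM) or rotenone (1 μM) for 24 h. Viability by MTT (570 nm, reference 630 nm), expressed as percent of untreated control. […] Mean ± SEM.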

[9] = system: PC-12; assay: Neuroprotective activity against 6-OHDA-induced apoptosis in rat PC12 cells assessed as early apoptotic cells at 5 uM after 24 hrs by 7-AAD/annexin V APC staining-based flow cytometric method (reference value: 42.1%); type: functional
[10] = system: PC-12; assay: Neuroprotective activity against 6-OHDA-induced apoptosis in rat PC12 cells assessed as late apoptotic cells at 5 uM after 24 hrs by 7-AAD/annexin V APC staining-based flow cytometric method (reference value: 4.4%); type: functional
[11] = system: PC-12; assay: Neuroprotective activity against rotenone-induced apoptosis in rat PC12 cells assessed as necrotic cells at 40 uM after 24 hrs by 7-AAD/annexin V APC staining-based flow cytometric method (reference value: 48.6%); type: functional
[12] = system: Mus musculus; assay: Acute toxicity in Kunming mouse assessed as mortality at 2000 mg/kg measured for 14 days; type: organism-based; settings: in vivo, 336 h
Procedure, shortened: (§2)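 Kunming mice (20 ± 2 g), 10 per group, vehicle control group; fasted overnight, single oral dose in 0.5% CMC-Na suspension. Observed continuously for 4 h, intermittently to 24 h, then occasionally to day 14 for behaviour, mortality, food and water intake and body weight; sacrificed under ether on day 14.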

[13] = system: PC-12; assay: Neuroprotective activity against 6-OHDA-induced apoptosis in rat PC12 cells assessed as early apoptotic cells at 10 uM after 24 hrs by 7-AAD/annexin V APC staining-based flow cytometric method (reference value: 42.1%); type: functional
[14] = system: PC-12; assay: Neuroprotective activity against rotenone-induced apoptosis in rat PC12 cells assessed as early apoptotic cells at 40 uM after 24 hrs by 7-AAD/annexin V APC staining-based flow cytometric method (reference value: 2.2%); type: functional
[15] = system: PC-12; assay: Neuroprotective activity against rotenone-induced reactive oxygen species accumulation in rat PC12 cells after 24 hrs by DCFH-DA probe-based flow cytometric method; type: functional, cell-based
Procedure, shortened: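 PC12 cells were seeded at 2×10^5 cells/well in six-well plates and cultured with or without various concentrations of test samples for 24 h. After washing, they were loaded with DCFH-DA for 30 min at 37 °C in the dark, washed and harvested. DCF fluorescence read by flow cytometry (ex 488/em 525 nm), reported as mean fluorescence intensity.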

[16] = system: PC-12; assay: Neuroprotective activity against 6-OHDA-induced toxicity in rat PC12 cells assessed as increase in cell viability after 24 hrs by phase-contrast microscopic method; type: functional, cell-based
Procedure, shortened: (§3)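 PC12 cells were exposed to 5-40 μM test compound together with 40 μM 6-OHDA or 1 μM rotenone for 24 h. Viability was judged from phase-contrast images against untreated controls.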

[17] = system: PC-12; assay: Neuroprotective activity against rotenone-induced apoptosis in rat PC12 cells assessed as late apoptotic cells at 10 uM after 24 hrs by 7-AAD/annexin V APC staining-based flow cytometric method (reference value: 9.9%); type: functional
[18] = system: Mus musculus; assay: Acute toxicity in Kunming mouse assessed as reduction in body weight at 2000 mg/kg measured for 14 days; type: organism-based; settings: in vivo, 336 h; procedure, shortened: as §2
[19] = Neuroprotective activity against 6-OHDA-induced toxicity in rat PC12 cells assessed as cell survival at 20 uM preincubated for 24 hrs followed by 6-OHDA addition measured after 24 hrs by MTT assay relative to control; type: functional; settings: PC-12, read-out: Survival
Procedure, shortened: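 PC12 cells seeded 5×10^3/well, after 24 h given compound at 20 μM for 24 h at 37 °C, then exposed to 6-OHDA (40 μM) or rotenone (1 μM) for 24 h. […] Mean ± SEM of three independent experiments.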

[20] = system: Mus musculus; assay: Acute toxicity in Kunming mouse assessed as abnormal changes in water consumption at 2000 mg/kg measured for 14 days; type: organism-based; settings: in vivo, 336 h; procedure, shortened: as §2
[21] = system: PC-12; assay: Neuroprotective activity against rotenone-induced toxicity in rat PC12 cells assessed as increase in cell viability after 24 hrs by phase-contrast microscopic method; type: functional, cell-based; procedure, shortened: as §3
[22] = in vitro; settings: PAMPA
[23] = system: PC-12; assay: Neuroprotective activity against 6-OHDA-induced apoptosis in rat PC12 cells assessed as necrotic cells at 20 uM after 24 hrs by 7-AAD/annexin V APC staining-based flow cytometric method (reference value: 0.6%); type: functional
[24] = system: PC-12; assay: Neuroprotective activity against 6-OHDA-induced apoptosis in rat PC12 cells assessed as late apoptotic cells at 10 uM after 24 hrs by 7-AAD/annexin V APC staining-based flow cytometric method (reference value: 4.4%); type: functional
[25] = system: Mus musculus; assay: Acute toxicity in Kunming mouse assessed as abnormal changes in food consumption at 2000 mg/kg measured for 14 days; type: organism-based; settings: in vivo, 336 h; procedure, shortened: as §2
[26] = system: PC-12; assay: Neuroprotective activity against 6-OHDA-induced apoptosis in rat PC12 cells assessed as early apoptotic cells at 20 uM after 24 hrs by 7-AAD/annexin V APC staining-based flow cytometric method (reference value: 42.1%); type: functional

## O=C1CCOc2cc(OCc3ccc(F)cc3)ccc21
[1]
  viability at 20 µM: 57.8%
[2]
  viability at 10 µM: 48%
[3]
  Activity: 1.9%
[4]
  Activity: 0.3%
[5]
  Activity: Active
[6]
  Activity: Active
[7]
  viability at 20 µM: 87.8%
[8]
  Activity: Dose-dependent effect
[9]
  Activity: 25.1%
[10]
  Activity: 1.8%
[11]
  Activity: 25.8%
[12]
  Activity: Non-Toxic
[13]
  Activity: 22%
[14]
  Activity: 2.9%
[15]
  Activity: Dose-dependent effect
[16]
  Activity: Dose-dependent effect
[17]
  Activity: 16.1%
[18]
  Activity: Non-Toxic
[19]
  viability at 20 µM: 134%
[20]
  Activity: Non-Toxic
[21]
  Activity: Dose-dependent effect
[22]
  Papp at 16 h, 100 ug/ml: 143 nm/s
[23]
  Activity: 1.1%
[24]
  Activity: 3.3%
[25]
  Activity: Non-Toxic
[26]
  Activity: 10.8%

Reference: ChEMBL document CHEMBL3862011, “Neuroprotective effects of benzyloxy substituted small molecule monoamine oxidase B inhibitors in Parkinson's disease” (Bioorg Med Chem, 2016)
